Assay [1] deals with T1, Cannabinoid receptor 1 (Rattus norvegicus, UniProt P20272). Put plainly: The compound was tested for Ki value against rat whole brain P2 membrane preparation in presence of enzyme inhibitor PMSF. Summed up: (§1)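 Rat whole-brain P2 membranes (100-150 µg protein) incubated 1 h at 30 °C with 1 nM [3H]CP-55,940 and analogue at 1 nM-10 µM, with or without PMSF (50 µM). Buffer: 50 mM Tris-HCl, 1 mM EDTA, 3 mM MgCl2, 5 mg/mL BSA; ethanol ≤0.4%. Nonspecific binding with 1 µM CP-55,940. Stopped with ice-cold buffer, then rapid filtration on PEI-treated filters. Triplicates; 3-6 experiments; mean ± SE.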

Assay [2] relates to Mus musculus. Put plainly: The compound tested in vivo for antinociception as measured by tail flick response(TF) activity at 30 mg/kg. In kind it is functional. An outline of the steps: (§2)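 Mice dosed iv by tail vein in ethanol:emulphor:saline 1:1:18. Tail flick to heat measured at 4 min, with 2-4 s baseline and 10 s cut-off, expressed as %MPE. Same mice then placed in photocell cages; beam breaks counted over 10 min and expressed as % of control. 6 mice/dose. ED50 from probit versus log dose by least-squares regression.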

Assay [3] has as its system Mus musculus. Briefly: The compound tested in vivo for inhibition of spontaneous activity(SA)at 30 mg/kg. In kind it is functional. Also on record: scale not given: the % may be the effect or the level left. Summed up:
as §2

Assay [4] deals with Mus musculus. Put plainly: The compound tested in vivo for ring immobility (RI). In kind it is functional. An outline of the steps: (§3)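 Separate mice dosed iv by tail vein in ethanol:emulphor:saline 1:1:18. Rectal temperature taken by thermistor probe before and 4 min after injection; the change was recorded. Mice then placed on a 5.5-cm ring 16 cm high; time motionless over 5 min was taken as % of 300 s. Immobility ED50 from probit-log dose regression.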

The subject of assay [5] is Mus musculus. Put plainly: The compound tested in vivo for hypothermia as changes in rectal temperature (RT). In kind it is functional. Summed up:
as §3

Assay [6] concerns the target T1, Cannabinoid receptor 1. Briefly: The compound was tested for Ki value against rat whole brain P2 membrane preparation in absence of enzyme inhibitor PMSF. An outline of the steps: as §1
In assay [7] the test system is Mus musculus. Briefly: The compound tested in vivo for inhibition of spontaneous activity(SA). It counts as functional. Summed up: as §2
In assay [8] the test system is Mus musculus. Briefly: The compound tested in vivo for antinociception as measured by tail flick response(TF). It counts as functional. An outline of the steps: as §2
In assay [9] the test system is Mus musculus. Put plainly: The compound tested in vivo for ring immobility (RI)a. In kind it is functional. Summed up:
as §3

T1 sequence (P20272 whole entry): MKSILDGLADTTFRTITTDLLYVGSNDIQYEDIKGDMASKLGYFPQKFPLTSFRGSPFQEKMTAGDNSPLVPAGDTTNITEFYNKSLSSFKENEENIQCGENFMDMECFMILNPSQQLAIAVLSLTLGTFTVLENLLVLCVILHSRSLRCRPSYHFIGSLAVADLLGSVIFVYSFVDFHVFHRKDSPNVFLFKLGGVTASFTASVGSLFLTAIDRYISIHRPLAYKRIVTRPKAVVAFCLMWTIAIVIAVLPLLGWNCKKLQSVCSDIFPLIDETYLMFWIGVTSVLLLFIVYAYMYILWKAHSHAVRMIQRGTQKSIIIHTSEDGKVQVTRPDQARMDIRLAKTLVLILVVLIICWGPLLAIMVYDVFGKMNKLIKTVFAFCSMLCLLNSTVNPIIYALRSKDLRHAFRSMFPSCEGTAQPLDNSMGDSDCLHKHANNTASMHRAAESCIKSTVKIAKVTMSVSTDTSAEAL

For the compound `CCCCC/C=C\C/C=C\C/C=C\C/C=C\CCCCOC(=O)NCC`, the Ki on Cannabinoid receptor 1 [1] was 2200 nM.
`CCCCC/C=C\C/C=C\C/C=C\C/C=C\CCCNC(=O)NCC(C)C`: the inhibition constant Ki at Cannabinoid receptor 1 [1] is 335 nM. Also, the Activity in the assay with Mus musculus [2] was 26%; in the assay on Mus musculus [3], 59%.
Take `CCCCC/C=C\C/C=C\C/C=C\C/C=C\CCCCOCCO`: the Ki on Cannabinoid receptor 1 [1] is 797 nM.
Turning to `CCCCC/C=C\C/C=C\C/C=C\C/C=C\CCCCOC`, on Cannabinoid receptor 1 [1], the Ki is 4260 nM.
For the compound `CCCCC/C=C\C/C=C\C/C=C\C/C=C\CCCNC(=O)NCCC`, the values for the inhibition constant Ki on Cannabinoid receptor 1 [1] and at Cannabinoid receptor 1 [6] were 91 nM and 170 nM, respectively. The median effective dose (ED50) is 5.4 mg/kg with Mus musculus [4], 3.4 mg/kg in the assay with Mus musculus [5], 7.2 mg/kg with Mus musculus [7] and 8.9 mg/kg in the assay on Mus musculus [8].
For the compound `C=CCOCCCC/C=C\C/C=C\C/C=C\C/C=C\CCCCC`, on Cannabinoid receptor 1 [1], the inhibition constant Ki was 1170 nM.
Take `CCCCC/C=C\C/C=C\C/C=C\C/C=C\CCCCOCCCC`: on Cannabinoid receptor 1 [1], the Ki was 1710 nM.
Take `CCCCC/C=C\C/C=C\C/C=C\C/C=C\CCCCOC(C)C`: the inhibition constant (Ki) on Cannabinoid receptor 1 [1] is 871 nM.
Regarding `CCCCC/C=C\C/C=C\C/C=C\C/C=C\CCCNC(=O)NC(C)C`, the Ki came to 131 nM on Cannabinoid receptor 1 [1] and 204 nM at Cannabinoid receptor 1 [6]. Moreover, the ED50 in the assay on Mus musculus [4] came out at 38 mg/kg; with Mus musculus [5] it was 1.28 mg/kg; in the assay on Mus musculus [7], 5.8 mg/kg; in the assay with Mus musculus [8], 2.4 mg/kg.
`CCCCC/C=C\C/C=C\C/C=C\C/C=C\CCCNC(=O)NCC`: on Cannabinoid receptor 1 [1], the inhibition constant Ki is 156 nM. For the same compound, the median effective dose (ED50) in the assay on Mus musculus [4] turned out to be 19.9 mg/kg; in the assay on Mus musculus [5] it was 16.2 mg/kg; in the assay with Mus musculus [7] it was 2.8 mg/kg; in the assay on Mus musculus [8] it was 3.3 mg/kg.
Consider `CCCCC/C=C\C/C=C\C/C=C\C/C=C\CCCCOCCF`, for which, on Cannabinoid receptor 1 [1], the inhibition constant (Ki) stood at 885 nM.
As to `CCCCC/C=C\C/C=C\C/C=C\C/C=C\CCCNC(=O)OC(C)C`, on Cannabinoid receptor 1 [1], the Ki came out at 1230 nM. Also, the Activity came to 3% in the assay on Mus musculus [2] and 35% in the assay with Mus musculus [3].
As for `CCCCC/C=C\C/C=C\C/C=C\C/C=C\CCCCOCC(C)C`, at Cannabinoid receptor 1 [1], the Ki was 2480 nM.
Regarding `CCCCC/C=C\C/C=C\C/C=C\C/C=C\CCCCOC(C)CC` (stereo not given), the inhibition constant (Ki) at Cannabinoid receptor 1 [1] came to 1310 nM.
On the same count and under the same terms, the same measure for `CCCCC/C=C\C/C=C\C/C=C\C/C=C\CCCCOC(=O)NCCC`: 471 nM; for `CCCCC/C=C\C/C=C\C/C=C\C/C=C\CCCCOC(=O)NC(C)C`: 995 nM; for `C#CCOCCCC/C=C\C/C=C\C/C=C\C/C=C\CCCCC`: 1580 nM.
For `CCCCC/C=C\C/C=C\C/C=C\C/C=C\CCCNC(=O)NCCO`, the inhibitory constant (Ki) at Cannabinoid receptor 1 [1] came out at 347 nM. The 50% effective dose (ED50) in the assay on Mus musculus [4] was 3.9 mg/kg; in the assay on Mus musculus [5], 2.6 mg/kg; in the assay with Mus musculus [7], 3.1 mg/kg; in the assay on Mus musculus [8], 4 mg/kg.
Regarding `CCCCC/C=C\C/C=C\C/C=C\C/C=C\CCCCOCC`, on Cannabinoid receptor 1 [1], the Ki amounted to 2200 nM.
For the compound `CCCCC/C=C\C/C=C\C/C=C\C/C=C\CCCNC(=O)OCCF`, the inhibition constant (Ki) at Cannabinoid receptor 1 [1] was determined as 331 nM. Moreover, the Activity with Mus musculus [2] turned out to be 20%; with Mus musculus [3], 18%.
For `CCCCC/C=C\C/C=C\C/C=C\C/C=C\CCCNC(=O)OCC`, the inhibitory constant (Ki) on Cannabinoid receptor 1 [1] is 218 nM. Besides, the Activity with Mus musculus [2] came out at 5%; with Mus musculus [3], 36%.
As to `CCCCC/C=C\C/C=C\C/C=C\C/C=C\CCCNC(=O)NCCOC`, at Cannabinoid receptor 1 [1], the inhibitory constant (Ki) was found to be 746 nM. For the same compound, the values for the Activity in the assay on Mus musculus [2] and with Mus musculus [3] were 32% and 69%, respectively. Further, it took a dose of 3 mg/kg to reach the 50% effect level with Mus musculus [4] (ED50).
With `CCCCC/C=C\C/C=C\C/C=C\C/C=C\CCCNC(=O)NC`, at Cannabinoid receptor 1 [1], the Ki came out at 436 nM. Also, the ED50 with Mus musculus [4] worked out at 4.51 mg/kg; in the assay on Mus musculus [5], 2.2 mg/kg; with Mus musculus [7], 9.9 mg/kg; with Mus musculus [8], 12.3 mg/kg.
In the case of `CCCCC/C=C\C/C=C\C/C=C\C/C=C\CCCCOCCC`, the inhibitory constant (Ki) on Cannabinoid receptor 1 [1] was 1080 nM.
On the same count and under the same terms, the same measure for `CCCCC/C=C\C/C=C\C/C=C\C/C=C\CCCCOCC1CC1`: 578 nM.
Regarding `CCCCC/C=C\C/C=C\C/C=C\C/C=C\CCCNC(=O)NCCF`, the inhibition constant (Ki) at Cannabinoid receptor 1 [1] was 55 nM; at Cannabinoid receptor 1 [6], 52 nM. Further, the median effective dose (ED50) with Mus musculus [5] stood at 0.85 mg/kg; in the assay on Mus musculus [7] it was 3.5 mg/kg; in the assay on Mus musculus [9], 4.48 mg/kg; in the assay with Mus musculus [8] it was 6.4 mg/kg.
In turn, `CCCCC/C=C\C/C=C\C/C=C\C/C=C\CCCC(=O)NCCO` [ANANDAMIDE] gave a median effective dose (ED50) with Mus musculus [8] of 6.2 mg/kg.

The values are drawn from ChEMBL document CHEMBL1132228, “Unique analogues of anandamide: arachidonyl ethers and carbamates and norarachidonyl carbamates and ureas” (J Med Chem, 1999).
